# Laboratory results as given in ChEMBL document CHEMBL1122046, “Quaternary heterocyclylamino beta-lactams: a generic alternative to the classical acylamino side chain” (1982).
# What was measured:
# Type in all cases: functional
# Morganella morganii = test: Minimum inhibitory concentration against aerobic organism Morganella morganii strain 2833; conditions: Morganella morganii; read-out: MIC
# In short: (§1)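 Agar-dilution MIC in µg/mL against aerobic bacterial strains on tryptocase soy agar, with inoculum applied as spots. Most series used 10^5 cfu per spot, and a later series used 10^4 cfu per spot. In some tables, footnoted strains were instead tested on Mueller-Hinton or nutrient agar. β-Lactamase-producing strains are flagged.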
# Salmonella = test: Minimum inhibitory concentration against aerobic organism Salmonella strain 3860; in short: as §1
# Staphylococcus aureus [1] = test: Minimum inhibitory concentration against aerobic organism Staphylococcus aureus strain 2865; in short: as §1
# Klebsiella aerogenes [2] = test: Minimum inhibitory concentration against aerobic organism Enterobacter aerogenes strain 2828; in short: as §1
# Klebsiella pneumoniae [3] = test: Minimum inhibitory concentration against aerobic organism Klebsiella pneumoniae strain 4005; in short: as §1
# Staphylococcus aureus [4] = test: Minimum inhibitory concentration against aerobic organism Staphylococcus aureus strain 2868; conditions: Staphylococcus aureus; read-out: MIC; in short: as §1
# Enterococcus faecalis = test: Minimum inhibitory concentration against aerobic organism Streptococcus faecalis strain 2864; in short: as §1
# Pseudomonas aeruginosa = test: Minimum inhibitory concentration against aerobic organism Pseudomonas aeruginosa strain 2835; in short: as §1
# Escherichia coli = test: MIC against aerobic organism Escherichia coli strain 2891; conditions: Escherichia coli; read-out: MIC; in short: as §1
# Proteus mirabilis = test: Minimum inhibitory concentration against aerobic organism Proteus mirabilis strain 2830; conditions: Proteus mirabilis; read-out: MIC; in short: as §1
# Enterobacter cloacae = test: Minimum inhibitory concentration against aerobic organism Enterobacter cloacae strain 2646; conditions: Enterobacter cloacae; read-out: MIC; in short: as §1
# Proteus vulgaris = test: Minimum inhibitory concentration against aerobic organism Proteus vulgaris strain 2829; conditions: Proteus vulgaris; read-out: MIC; in short: as §1
# Serratia marcescens = test: Minimum inhibitory concentration against aerobic organism Serratia marcescens strain 2852; conditions: Serratia marcescens; read-out: MIC; in short: as §1
# Klebsiella aerogenes [5] = test: Minimum inhibitory concentration against aerobic organism Enterobacter aerogenes strain 2906; conditions: Klebsiella aerogenes; read-out: MIC; in short: as §1
# Shigella = test: Minimum inhibitory concentration against aerobic organism Shigella species strain 2880; conditions: Shigella; read-out: MIC; in short: as §1
# [6] = Minimum inhibitory concentration against aerobic organism Salmonella schottmuelleri strain 2837; conditions: Salmonella; read-out: MIC; in short: as §1
# Klebsiella pneumoniae [7] = test: Minimum inhibitory concentration against aerobic organism Klebsiella pneumoniae strain 2882; conditions: Klebsiella pneumoniae; read-out: MIC; in short: as §1
# Streptococcus pyogenes = test: Minimum inhibitory concentration against aerobic organism Streptococcus pyogenes strain 3124; conditions: Streptococcus pyogenes; read-out: MIC; in short: as §1
Compound,MIC (Morganella morganii),MIC (Salmonella),MIC (Staphylococcus aureus [1]),MIC (Klebsiella aerogenes [2]),MIC (Klebsiella pneumoniae [3]),MIC (Staphylococcus aureus [4]),MIC (Enterococcus faecalis),MIC (Pseudomonas aeruginosa),MIC (Escherichia coli),MIC (Proteus mirabilis),MIC (Enterobacter cloacae),MIC (Proteus vulgaris),MIC (Serratia marcescens),MIC (Klebsiella aerogenes [5]),MIC (Shigella),MIC [6],MIC (Klebsiella pneumoniae [7]),MIC (Streptococcus pyogenes)
Cn1nnnc1SCC1=C(C(=O)[O-])N2C(=O)[C@@H](Nc3cc[n+](COCC(Cl)(Cl)Cl)cc3C(=O)OC(C)(C)C)[C@H]2SC1,> 128 µg/mL,> 128 µg/mL,128 µg/mL,> 128 µg/mL,> 128 µg/mL,> 128 µg/mL,> 128 µg/mL,> 128 µg/mL,128 µg/mL,> 128 µg/mL,> 128 µg/mL,> 128 µg/mL,–,–,–,–,–,–
Cn1nnnc1SCC1=C(C(=O)[O-])N2C(=O)[C@@H](Nc3cc[n+](CCc4ccccc4)cc3)[C@H]2SC1,> 128 µg/mL,–,–,–,–,4 µg/mL,> 128 µg/mL,> 128 µg/mL,4 µg/mL,> 128 µg/mL,8 µg/mL,> 128 µg/mL,> 128 µg/mL,64 µg/mL,< 0.5 µg/mL,1 µg/mL,1 µg/mL,< 0.5 µg/mL
Cn1nnnc1SCC1=C(C(=O)[O-])N2C(=O)[C@@H](Nc3cc[n+](Cc4ccc(C#N)cc4)cc3)[C@H]2SC1,128 µg/mL,–,–,–,–,32 µg/mL,> 128 µg/mL,> 128 µg/mL,0.25 µg/mL,128 µg/mL,8 µg/mL,16 µg/mL,128 µg/mL,8 µg/mL,< 0.06 µg/mL,0.125 µg/mL,1 µg/mL,0.125 µg/mL
Cn1nnnc1SCC1=C(C(=O)[O-])N2C(=O)[C@@H](Nc3cc[n+](COCC(F)(F)F)cc3)[C@H]2SC1,> 128 µg/mL,–,–,–,–,4 µg/mL,> 128 µg/mL,> 128 µg/mL,< 0.06 µg/mL,> 128 µg/mL,< 0.06 µg/mL,4 µg/mL,128 µg/mL,4 µg/mL,< 0.06 µg/mL,< 0.06 µg/mL,1 µg/mL,< 0.06 µg/mL
COC(=O)c1c[n+](C)ccc1N[C@@H]1C(=O)N2C(C(=O)[O-])=C(CSc3nnnn3C)CS[C@H]12,> 128 µg/mL,–,–,–,–,> 128 µg/mL,> 128 µg/mL,> 128 µg/mL,> 128 µg/mL,> 128 µg/mL,> 128 µg/mL,> 128 µg/mL,> 128 µg/mL,> 128 µg/mL,> 128 µg/mL,128 µg/mL,> 128 µg/mL,32 µg/mL
COC(=O)c1ccc(NC2C(=O)N3C(C(=O)[O-])=C(CSc4nnnn4C)CSC23)[n+](C)c1 (centres undefined),> 128 µg/mL,–,–,–,–,> 128 µg/mL,> 128 µg/mL,> 128 µg/mL,> 128 µg/mL,> 128 µg/mL,> 128 µg/mL,> 128 µg/mL,> 128 µg/mL,> 128 µg/mL,> 128 µg/mL,128 µg/mL,> 128 µg/mL,16 µg/mL
COc1ccc(C[n+]2ccc(N[C@@H]3C(=O)N4C(C(=O)[O-])=C(CSc5nnnn5C)CS[C@H]34)cc2)cc1,16 µg/mL,–,–,–,–,8 µg/mL,> 64 µg/mL,> 64 µg/mL,0.25 µg/mL,16 µg/mL,8 µg/mL,< 0.06 µg/mL,64 µg/mL,4 µg/mL,0.5 µg/mL,0.125 µg/mL,0.5 µg/mL,< 0.06 µg/mL
CC(=O)OCC1=C(C(=O)[O-])N2C(=O)[C@@H](Nc3cc[n+](C)cc3)[C@H]2SC1,> 128 µg/mL,–,–,–,–,64 µg/mL,> 128 µg/mL,> 128 µg/mL,> 128 µg/mL,> 128 µg/mL,> 128 µg/mL,< 0.5 µg/mL,> 128 µg/mL,> 128 µg/mL,64 µg/mL,8 µg/mL,32 µg/mL,2 µg/mL
CC1=C(C(=O)[O-])N2C(=O)[C@@H](Nc3cc[n+](Cc4ccccc4)cc3)[C@H]2SC1,> 128 µg/mL,–,–,–,–,64 µg/mL,128 µg/mL,> 128 µg/mL,4 µg/mL,> 128 µg/mL,64 µg/mL,> 128 µg/mL,> 128 µg/mL,128 µg/mL,2 µg/mL,0.5 µg/mL,32 µg/mL,0.06 µg/mL
CC[n+]1ccc(N[C@@H]2C(=O)N3C(C(=O)[O-])=C(CSc4nnnn4C)CS[C@H]23)cc1,0.5 µg/mL,–,–,–,–,64 µg/mL,> 128 µg/mL,> 128 µg/mL,< 0.5 µg/mL,2 µg/mL,2 µg/mL,< 0.06 µg/mL,> 128 µg/mL,0.5 µg/mL,< 0.5 µg/mL,4 µg/mL,1 µg/mL,1 µg/mL
CC(C)[n+]1ccc(N[C@@H]2C(=O)N3C(C(=O)[O-])=C(CSc4nnnn4C)CS[C@H]23)cc1,> 128 µg/mL,–,–,–,–,32 µg/mL,128 µg/mL,> 128 µg/mL,0.5 µg/mL,128 µg/mL,32 µg/mL,< 0.06 µg/mL,> 128 µg/mL,128 µg/mL,0.5 µg/mL,0.125 µg/mL,16 µg/mL,1 µg/mL
Cn1nnnc1SCC1=C(C(=O)[O-])N2C(=O)[C@@H](Nc3cc[n+](COCC(Cl)(Cl)Cl)cc3)[C@H]2SC1,32 µg/mL,–,–,–,–,2 µg/mL,> 128 µg/mL,> 128 µg/mL,< 0.06 µg/mL,64 µg/mL,0.125 µg/mL,< 0.06 µg/mL,64 µg/mL,8 µg/mL,< 0.06 µg/mL,< 0.06 µg/mL,0.125 µg/mL,< 0.06 µg/mL
Cn1nnnc1SCC1=C(C(=O)[O-])N2C(=O)C(Nc3ccc(Cl)c[n+]3C)C2SC1 (centres undefined),> 128 µg/mL,–,–,–,–,> 128 µg/mL,> 128 µg/mL,> 128 µg/mL,2 µg/mL,> 128 µg/mL,> 128 µg/mL,1 µg/mL,> 128 µg/mL,> 128 µg/mL,8 µg/mL,4 µg/mL,64 µg/mL,32 µg/mL
Cn1nnnc1SCC1=C(C(=O)[O-])N2C(=O)C(Nc3cccc[n+]3C)C2SC1 (centres undefined),> 128 µg/mL,–,–,–,–,> 128 µg/mL,> 128 µg/mL,> 128 µg/mL,64 µg/mL,128 µg/mL,> 128 µg/mL,0.5 µg/mL,> 128 µg/mL,16 µg/mL,32 µg/mL,> 128 µg/mL,128 µg/mL,32 µg/mL
